Experiments:
[1] = Inhibition of PI3K/mTOR in human U2OS cells assessed as inhibition of AKT1 phosphorylation at Ser473 residue by C-ELISA; assay type: cell-based
Outline: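 U2OS osteosarcoma cells grown in 0.1% FBS and serum-stimulated. Endogenous phospho-AKT1 Ser473 quantified by cell-based ELISA with chemiluminescent substrate. Signal plotted against inhibitor concentration and fitted to a sigmoid dose-response curve.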

[2] = biological target: Phosphatidylinositol 4,5-bisphosphate 3-kinase catalytic subunit gamma isoform (Homo sapiens, UniProt P48736); assay: Inhibition of human p110gamma using PIP2 as substrate in presence of ATP measured by HTRF assay
Chain of Phosphatidylinositol 4,5-bisphosphate 3-kinase catalytic subunit gamma isoform (P48736 whole entry, canonical isoform): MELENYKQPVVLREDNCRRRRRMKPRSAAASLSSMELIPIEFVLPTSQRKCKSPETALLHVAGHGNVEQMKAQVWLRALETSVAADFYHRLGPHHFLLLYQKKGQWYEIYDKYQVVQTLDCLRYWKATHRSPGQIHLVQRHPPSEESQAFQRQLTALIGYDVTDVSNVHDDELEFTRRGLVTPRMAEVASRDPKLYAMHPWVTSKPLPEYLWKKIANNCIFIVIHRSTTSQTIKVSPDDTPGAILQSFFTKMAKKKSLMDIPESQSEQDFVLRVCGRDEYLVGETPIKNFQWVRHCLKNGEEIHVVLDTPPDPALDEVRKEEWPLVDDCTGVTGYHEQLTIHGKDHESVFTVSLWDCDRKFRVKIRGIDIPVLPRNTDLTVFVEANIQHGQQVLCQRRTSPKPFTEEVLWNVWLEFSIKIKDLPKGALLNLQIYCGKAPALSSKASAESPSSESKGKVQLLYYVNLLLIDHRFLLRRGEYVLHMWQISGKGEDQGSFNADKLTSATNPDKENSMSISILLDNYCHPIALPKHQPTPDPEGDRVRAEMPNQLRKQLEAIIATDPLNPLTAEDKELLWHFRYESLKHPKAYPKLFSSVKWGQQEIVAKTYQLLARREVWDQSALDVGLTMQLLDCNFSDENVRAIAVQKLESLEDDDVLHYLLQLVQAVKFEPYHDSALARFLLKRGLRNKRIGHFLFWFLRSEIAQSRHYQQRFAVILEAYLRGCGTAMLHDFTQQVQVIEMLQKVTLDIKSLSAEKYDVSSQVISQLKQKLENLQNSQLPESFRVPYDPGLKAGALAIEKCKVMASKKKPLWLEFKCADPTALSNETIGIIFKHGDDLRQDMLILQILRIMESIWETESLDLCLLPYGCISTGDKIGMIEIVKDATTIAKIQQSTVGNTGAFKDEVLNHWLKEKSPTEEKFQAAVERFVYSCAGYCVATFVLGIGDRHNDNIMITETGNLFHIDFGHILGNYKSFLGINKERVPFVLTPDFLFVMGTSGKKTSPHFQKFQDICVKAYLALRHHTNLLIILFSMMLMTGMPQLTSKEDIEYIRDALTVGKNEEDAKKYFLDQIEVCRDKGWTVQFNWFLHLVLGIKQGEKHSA
Outline: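 HTRF PI3-kinase assay with PIP2 at 10 µM. Enzyme and ATP levels (ATP at 50× KM): p110α/p85α 100 pM with 200 µM ATP; p110δ/p85α 100 pM with 200 µM ATP; p110β/p85α 500 pM with 250 µM ATP; p110γ 4 nM with 100 µM ATP. Activity normalized to no-compound control, variable-slope sigmoidal fit. Two independent experiments in duplicate.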

[3] = Inhibition of PI3K/mTOR in human MCF7 cells assessed as reduction of AKT phosphorylation at Ser473 residue measured after 3 hrs by western blot assay; assay type: cell-based; conditions: MCF7, 3 h
Outline: (§1)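 MCF7 cells treated for 3 h across a dose range, washed and lysed with phosphatase and protease inhibitors. Lysates run on 10% SDS-PAGE and blotted, antibodies incubated overnight at 4 °C.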

[4] = Inhibition of PI3K/mTOR in human MCF7 cells assessed as reduction of AKT phosphorylation at Thr308 residue measured after 3 hrs by western blot assay; assay type: cell-based; conditions: MCF7, 3 h; outline: as §1
[5] = Inhibition of PI3K/mTOR in human MCF7 cells assessed as reduction of P70S6K phosphorylation at Thr389 residue measured after 3 hrs by western blot assay; assay type: cell-based; conditions: MCF7, 3 h; outline: as §1
[6] = Inhibition of PI3K/mTOR in human MCF7 cells assessed as reduction of S6 phosphorylation at Ser235/236 residue measured after 3 hrs by western blot assay; assay type: cell-based; conditions: MCF7, 3 h; outline: as §1
HT-29 = assay: Growth inhibition of human HT-29 cells harboring mutated p110alpha measured after 72 hrs by Cell titre Glo-luminiscence cell viability assay; assay type: functional
Outline: (§2)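 Cells harvested just before confluency and seeded at 4,000 cells/well, then left 24 h before dosing. Serial dilutions from 10 mM DMSO stocks, final DMSO ≤0.5%, each concentration in duplicate.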

NCI-H1975 = assay: Growth inhibition of human NCI-H1975 cells harboring mutated p110alpha measured after 72 hrs by Cell titre Glo-luminiscence cell viability assay; assay type: functional; outline: as §2
PC-3 = assay: Growth inhibition of human PC-3 cells harboring PTEN inactivation measured after 72 hrs by Cell titre Glo-luminiscence cell viability assay; assay type: functional; outline: as §2
DU-145 = assay: Growth inhibition of human DU-145 cells harboring wild type p110alpha and PTEN measured after 72 hrs by Cell titre Glo-luminiscence cell viability assay; assay type: functional; outline: as §2
A549 = assay: Growth inhibition of human A549 cells harboring wild type p110alpha and PTEN measured after 72 hrs by Cell titre Glo-luminiscence cell viability assay; assay type: functional; outline: as §2

EC50 [1]: 600 pM
Ki [2]: 510 pM
EC50 [3]: 650 pM
EC50 [4]: 210 pM
EC50 [5]: 680 pM
EC50 [6]: 870 pM
GI50 (HT-29): 19900 pM
GI50 (NCI-H1975): 14400 pM
GI50 (PC-3): 197000 pM
GI50 (DU-145): 16300 pM
GI50 (A549): 26600 pM
SMILES: COc1ncc(-c2ccc3nccc(-c4ccnnc4)c3c2)cc1NS(=O)(=O)c1ccc(F)cc1F [OMIPALISIB]

Reference: ChEMBL document CHEMBL4819017 (Eur J Med Chem, 2021)
